Test results taken from paper PMC5599970 (Hepatology (Baltimore, Md.), 2017).

Assays:
[1] = Serum lipids, leptin, adiponectin, glucose and blood ketones; assay type: in vivo, human; details: single dose of 20, 50, or 200 mg
Outline: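 Blood was drawn at protocol-specified times during the fasted, fructose-fed crossover periods. Serum lipids and blood ketones (ketometer) were measured by a clinical laboratory. Leptin and adiponectin were measured by solid-phase ELISA.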

[2] = tested on: hepatic de novo lipogenesis (DNL); assay: Fructose-stimulated fractional hepatic DNL; assay type: in vivo, human; details: for Inhibition of fasting-adjusted fractional DNL AUEC relative to placebo: 10-hour period; for Inhibition of fasting-adjusted fractional DNL AUEC relative to placebo / Mean reduction of fasting-adjusted DNL at 10 hours postdose relative to placebo: mean ± SEM
Outline: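 Overweight/obese men (18–50 y, BMI 25–32 kg/m²), 10/dose, placebo crossover, ≥5-day washout, fasted from hour −12. IV [1-13C]acetate (10 g in 1,000 mL 0.45% saline, 50 mL/hour, 19 h) from hour −9; capsule at hour 0; fructose 250 mg/kg every 30 min to hour +9.5. VLDL-TG palmitate by GC-MS/MIDA, hours −1 to +10; fasting-baseline-subtracted, AUEC, expressed relative to placebo.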

[3] = single doses between 30 and 1,000 mg; healthy adults; cited from earlier work
[4] = Plasma pharmacokinetics after a single oral dose; assay type: in vivo; details: human
Outline: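 Single oral capsule dose with 240 mL water in fasted men during fructose feeding, n = 10/group. Plasma was sampled predose and hourly through 10 h. Levels were measured by validated HPLC-MS/MS, with a lower limit of quantitation of 0.5 ng/mL. Noncompartmental parameters were calculated from actual sample times.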

[5] = Safety: treatment-emergent adverse events after a single oral dose; assay type: in vivo, human
Outline: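 TEAEs were any events after study medication and were coded to MedDRA v18.0. Events were attributed to the period's treatment, and events between acetate infusion and first dosing were counted separately. Monitoring included physical exams, vital signs (hours 0, 5.5, 10.5), clinical laboratory tests (day −1 and hour 10) and screening ECG.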

[6] = tested on: hepatic de novo lipogenesis (DNL); assay: PK-PD analysis of plasma exposure versus fractional DNL; assay type: in vivo, human; details: all dose groups
Outline: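 Each subject's time-matched plasma levels (sampled predose and hourly to 10 h, HPLC-MS/MS) were paired with fasting-adjusted fractional DNL at every sampling point for every dose group. The plasma levels at which 70% and 90% inhibition of maximal DNL occurred were read from these paired data.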

[7] = Hepatic extraction in preclinical studies; assay type: in vivo; details: cynomolgus monkeys, unpublished data
[8] = tested on: hepatic DNL; details: subjects with type 2 diabetes mellitus and hypertriglyceridemia; cited from earlier work

SMILES: COc1ccccc1[C@H](Cn1c(=O)n(C(C)(C)C(=O)O)c(=O)c2c(C)c(-c3ncco3)sc21)OC1CCOCC1 [NDI‐010976]
- Effects on serum glucose, lipids, leptin, adiponectin, blood ketones [1]: no significant NDI‐010976 effects
- Inhibition of fasting-adjusted fractional DNL AUEC relative to placebo ([2]; 20 mg single oral dose): approximately 70 ± 6%
- Mean reduction of fasting-adjusted DNL at 10 hours postdose relative to placebo ([2]; 20 mg single oral dose): approximately 41 ± 9%
- Inhibition of fractional DNL at 2 hours postdose ([2]; 20 mg, mean ± standard deviation): 60 ± 26%
- Inhibition of DNL by fasting-adjusted DNL AUEC, all subjects ([2]; 50 mg single dose, 10-hour period vs matched placebo period): > 70%
- Inhibition of fasting-adjusted fractional DNL AUEC relative to placebo ([2]; 50 mg single oral dose): ~85 ± 3%
- Mean reduction of fasting-adjusted DNL at 10 hours postdose relative to placebo ([2]; 50 mg single oral dose): ~53 ± 9%
- Inhibition of DNL, all subjects ([2]; 200 mg single dose): complete or near complete inhibition of DNL
- Inhibition of fasting-adjusted fractional DNL AUEC relative to placebo ([2]; 200 mg single oral dose): ~104 ± 2%
- Mean reduction of fasting-adjusted DNL at 10 hours postdose relative to placebo ([2]; 200 mg single oral dose): ~94 ± 4%
- Tolerability [3]: well tolerated
- Tmax [4]: 1 to 2 h
- Cmax ([4]; 20 mg): 43.4 ng/mL
- concentration at 2 h ([4]; 20 mg): 5.7 to 23.5 ng/mL
- Number of subjects with TEAEs (% of subjects dosed) ([5]; 20 mg): 3 (33%) subjects (%)
- Number of subjects without TEAEs (% of subjects dosed) ([5]; 20 mg): 6 (67%) subjects (%)
- Number of subjects with TEAEs (% of subjects dosed) ([5]; 50 mg): 7 (70%) subjects (%)
- Number of subjects without TEAEs (% of subjects dosed) ([5]; 50 mg): 3 (30%) subjects (%)
- Number of subjects with TEAEs (% of subjects dosed) ([5]; 200 mg): 5 (50%) subjects (%)
- Number of subjects without TEAEs (% of subjects dosed) ([5]; 200 mg): 5 (50%) subjects (%)
- Number of subjects with TEAEs (% of subjects dosed) ([5]; Total, all doses): 15 (52%) subjects (%)
- Number of subjects without TEAEs (% of subjects dosed) ([5]; Total, all doses): 14 (48%) subjects (%)
- Deaths, serious AEs, Grade 3 or higher TEAEs ([5]; single oral doses 20 to 200 mg): no deaths, serious AEs, or Grade 3 or higher TEAEs
- Safety and tolerability ([5]; single oral doses 20 to 200 mg): safe and well tolerated
- Plasma concentration associated with at least 70% inhibition of fractional DNL ([6]; one data point outlier): > 2.2 ng/mL
- Plasma concentration yielding >90% inhibition of fractional DNL ([6]; two data point outliers): > 4.0 ng/mL
- Hepatic extraction [7]: approximately 94%

SMILES: CCc1ccc(CCOc2ccc(CC3SC(=O)NC3=O)cc2)nc1 (stereo not shown) [pioglitazone]
- Reduction of hepatic DNL [8]: 40%
